Assay results from different studies.
Compare with care: the assays were run in different laboratories. Values after ≈ are worked out from the molar mass of the structure shown.

| Structure (SMILES) | organism | assay | test system | setting | quantity | value |
| --- | --- | --- | --- | --- | --- | --- |
| CC(C)CN(C[C@@H](O)[C@H](Cc1ccccc1)NC(=O)O[C@H]1CO[C@H]2OCC[C@H]21)S(=O)(=O)c1ccc(N)cc1 | Human immunodeficiency virus 1 | viral replication, inhibitor | MT2 |  | IC50 | 1.6 nM |
| Cc1ccnc2c1NC(=O)c1cccnc1N2C1CC1 | Human immunodeficiency virus 1 | viral replication | human PBMC | clinical isolate | IC90 | 242 nM |
| CC(C)CN(C[C@@H](O)[C@H](Cc1ccccc1)NC(=O)O[C@H]1CO[C@H]2OCC[C@H]21)S(=O)(=O)c1ccc(N)cc1 | Human immunodeficiency virus 1 | viral replication | T-lymphoid |  | IC50 | 1.6 nM |
| COC(=O)c1cc(-c2ccc(NC(=O)Nc3ccc(Cl)c(Cl)c3)cc2)on1 | Mycolicibacterium fortuitum | microbial growth, broth dilution | ATCC6841 | 48 h | MIC | > 64 µg/mL |
| CC(C)Nc1cccnc1N1CCN(C(=O)c2cc3cc(NS(C)(=O)=O)ccc3[nH]2)CC1 | Human immunodeficiency virus 1 | viral replication, inhibitor | human PBMC | clinical isolate | IC90 | 57.6 nM |
| COC(=O)c1cc(-c2cccc(NC(=O)Nc3c(C)cccc3C)c2)on1 | Mycolicibacterium fortuitum | microbial growth, broth dilution | ATCC6841 | 48 h | MIC | > 64 µg/mL |
| CC(C)CN(C[C@@H](O)[C@H](Cc1ccccc1)NC(=O)O[C@H]1CO[C@H]2OCC[C@H]21)S(=O)(=O)c1ccc(B(O)O)cc1 | Human immunodeficiency virus 1 | viral replication, inhibitor | MT2 |  | IC50 | 49 nM |
| CC[C@H](C)C[C@H](C)CCCCCCCCC(=O)N[C@H]1C[C@@H](O)[C@@H](NCCN)NC(=O)[C@@H]2[C@@H](O)CCN2C(=O)[C@H]([C@H](O)CCN)NC(=O)[C@H]([C@H](O)[C@@H](O)c2ccc(O)cc2)NC(=O)[C@@H]2C[C@@H](O)CN2C(=O)[C@H]([C@@H](C)O)NC1=O | Clavispora lusitaniae | microbial growth, broth dilution | MY1396 |  | MIC | 0.25 µg/mL (≈ 0.229 µM) |
